In ChEMBL document CHEMBL1275500, “Characterization of the new metallo-beta-lactamase VIM-13 and its integron-borne gene from a Pseudomonas aeruginosa clinical isolate in Spain” (Antimicrob Agents Chemother, 2008):
≈ marks a conversion by molar mass, not a printed value.

Tests used:
Pseudomonas aeruginosa [1] = assay: Antimicrobial activity against Pseudomonas aeruginosa PAO1 by Etest method; type: functional
Escherichia coli [2] = assay: Antimicrobial activity against Escherichia coli XL1-Blue harboring pUCP carrying VIM-13 gene by Etest method; type: functional
Procedure, shortened: (§1)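 Etest MICs of piperacillin, piperacillin-tazobactam, ceftazidime, cefepime, cefotaxime, aztreonam, imipenem and meropenem, run per manufacturer's recommendations. Strains were E. coli XL1-Blue or P. aeruginosa PAO1 carrying pUCP24-derived plasmids with blaVIM-1 or blaVIM-13 (cloned by EcoRI) inserted in the lacZ-promoter orientation. E. coli transformants were selected on 10 μg/ml gentamicin MacConkey agar; PAO1 electroporants were selected on 50 μg/ml gentamicin LB agar.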

Pseudomonas aeruginosa [3] = assay: Antimicrobial activity against Pseudomonas aeruginosa PAO1 harboring pUCP carrying VIM-13 gene by Etest method; type: functional; procedure, shortened: as §1
Escherichia coli [4] = assay: Antimicrobial activity against Escherichia coli XL1-Blue by Etest method; type: functional
Escherichia coli [5] = assay: Antimicrobial activity against Escherichia coli XL1-Blue harboring pUCP carrying VIM-1 gene by Etest method; type: functional; procedure, shortened: as §1
Pseudomonas aeruginosa [6] = assay: Antimicrobial activity against Pseudomonas aeruginosa isolate PA-SL2 harboring blaVIM-13 gene by Etest method; type: functional
Pseudomonas aeruginosa [7] = assay: Antimicrobial activity against Pseudomonas aeruginosa PAO1 harboring pUCP carrying VIM-1 gene by Etest method; type: functional; procedure, shortened: as §1
Pseudomonas aeruginosa [8] = assay: Antimicrobial activity against Pseudomonas aeruginosa isolate PA-SD2 harboring blaVIM-1 gene by Etest method; type: functional
Escherichia coli [9] = assay: Antimicrobial activity against Escherichia coli XL1-Blue harboring pGEM-T carrying aacA4 Ala108Thr mutant gene by Etest method; type: functional
Escherichia coli [10] = assay: Antimicrobial activity against Escherichia coli XL1-Blue harboring pGEM-T carrying aacA4 gene by Etest method; type: functional
Beta-lactamase VIM-1 = Beta-lactamase VIM-1 (Pseudomonas aeruginosa, UniProt Q9XAY4); assay: Inhibition of Pseudomonas aeruginosa VIM-1 beta-lactamase after 10 mins
Procedure, shortened: (§2)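 Zn2+-removal inactivation of purified VIM-1 or VIM-13, tested with varied concentrations of EDTA, dipicolinic acid or 1,10-o-phenanthroline. Enzyme and chelator were incubated 10 min at 20°C in 50 mM HEPES pH 7.5 with 20 μg/ml BSA, then 100 μM imipenem hydrolysis was measured as the reporter. IC50 is the chelator level halving hydrolytic activity.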

[11] = biological target: Class B carbapenemase VIM-13 (Pseudomonas aeruginosa, UniProt Q2HY42); assay: Inhibition of Pseudomonas aeruginosa VIM-13 beta-lactamase after 10 mins; procedure, shortened: as §2
[12] = test system: CC1(C)S[C@@H]2[C@H](NC(=O)[C@H](N)c3ccccc3)C(=O)N2[C@H]1C(=O)O; assay: (§3) Activity of Pseudomonas aeruginosa VIM-1 beta-lactamase
Procedure, shortened: (§4)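 GST-fused VIM-1 lacking signal peptide, purified, dialyzed in 50 mM HEPES pH 7.5 with 50 μM ZnSO4. Beta-lactam hydrolysis followed spectrophotometrically at 25°C in 50 mM HEPES pH 7.5, 50 μM ZnSO4, 20 μg/ml BSA.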

[13] = test system: CO/N=C(\C(=O)N[C@@H]1C(=O)N2C(C(=O)O)=C(COC(N)=O)CS[C@H]12)c1ccco1; assay: as §3; procedure, shortened: as §4
[14] = test system: C[C@@H](O)[C@H]1C(=O)N2C(C(=O)O)=C(S[C@@H]3CN[C@H](C(=O)N(C)C)C3)[C@H](C)[C@H]12; assay: as §3; procedure, shortened: as §4
[15] = test system: CCN1CCN(C(=O)N[C@@H](C(=O)N[C@@H]2C(=O)N3[C@@H]2SC(C)(C)[C@@H]3C(=O)O)c2ccccc2)C(=O)C1=O; assay: as §3; procedure, shortened: as §4
[16] = test system: CC(=O)OCC1=C(C(=O)O)N2C(=O)[C@@H](NC(=O)Cc3cccs3)[C@H]2SC1; assay: as §3; procedure, shortened: as §4
[17] = test system: CO/N=C(\C(=O)N[C@@H]1C(=O)N2C(C(=O)O)=C(COC(C)=O)CS[C@H]12)c1csc(N)n1; assay: as §3; procedure, shortened: as §4
[18] = test system: CC1(C)S[C@@H]2[C@H](NC(=O)Cc3ccccc3)C(=O)N2[C@H]1C(=O)O; assay: as §3; procedure, shortened: as §4
[19] = test system: CC(C)(O/N=C(\C(=O)N[C@@H]1C(=O)N2C(C(=O)[O-])=C(C[n+]3ccccc3)CS[C@H]12)c1csc(N)n1)C(=O)O; assay: as §3; procedure, shortened: as §4
[20] = test system: CC1(C)S[C@@H]2[C@H](NC(=O)[C@H](N)c3ccccc3)C(=O)N2[C@H]1C(=O)O; assay: (§5) Ratio of Kcat to Km for Pseudomonas aeruginosa VIM-1 beta-lactamase; procedure, shortened: as §4
[21] = test system: C[C@@H](O)[C@H]1C(=O)N2C(C(=O)O)=C(S[C@@H]3CN[C@H](C(=O)N(C)C)C3)[C@H](C)[C@H]12; assay: as §5; procedure, shortened: as §4
[22] = test system: CCN1CCN(C(=O)N[C@@H](C(=O)N[C@@H]2C(=O)N3[C@@H]2SC(C)(C)[C@@H]3C(=O)O)c2ccccc2)C(=O)C1=O; assay: as §5; procedure, shortened: as §4
[23] = test system: CC(=O)OCC1=C(C(=O)O)N2C(=O)[C@@H](NC(=O)Cc3cccs3)[C@H]2SC1; assay: as §5; procedure, shortened: as §4
[24] = test system: CC(C)(O/N=C(\C(=O)N[C@@H]1C(=O)N2C(C(=O)[O-])=C(C[n+]3ccccc3)CS[C@H]12)c1csc(N)n1)C(=O)O; assay: as §5; procedure, shortened: as §4

## CO/N=C(\C(=O)N[C@@H]1C(=O)N2C(C(=O)[O-])=C(C[N+]3(C)CCCC3)CS[C@H]12)c1csc(N)n1
Pseudomonas aeruginosa [1]
  MIC: 1 µg/mL (≈ 2.08 µM)
Escherichia coli [2]
  MIC: 1 µg/mL (≈ 2.08 µM)
Pseudomonas aeruginosa [3]
  MIC: 64 µg/mL (≈ 133 µM)
Escherichia coli [4]
  MIC: 0.19 µg/mL (≈ 0.395 µM)
Escherichia coli [5]
  MIC: 12 µg/mL (≈ 25 µM)
Pseudomonas aeruginosa [6]
  MIC: 32 µg/mL (≈ 66.6 µM)
Pseudomonas aeruginosa [7]
  MIC: > 256 µg/mL
Pseudomonas aeruginosa [8]
  MIC: > 256 µg/mL

## NCC[C@H](O)C(=O)N[C@@H]1C[C@H](N)[C@@H](O[C@H]2O[C@H](CN)[C@@H](O)[C@H](O)[C@H]2O)[C@H](O)[C@H]1O[C@H]1O[C@H](CO)[C@@H](O)[C@H](N)[C@H]1O [AMIKACIN]
Escherichia coli [4]
  MIC: 0.75 µg/mL (≈ 1.28 µM)
Escherichia coli [9]
  MIC: 0.75 µg/mL (≈ 1.28 µM)
Pseudomonas aeruginosa [6]
  MIC: 16 µg/mL (≈ 27.3 µM)
Pseudomonas aeruginosa [8]
  MIC: 3 µg/mL (≈ 5.12 µM)
Escherichia coli [10]
  MIC: 0.75 µg/mL (≈ 1.28 µM)

## C[C@H]1[C@H](NC(=O)/C(=N\OC(C)(C)C(=O)O)c2csc(N)n2)C(=O)N1S(=O)(=O)O [AZTREONAM]
Pseudomonas aeruginosa [1]
  MIC: 1 µg/mL (≈ 2.3 µM)
Escherichia coli [2]
  MIC: 0.125 µg/mL (≈ 0.287 µM)
Pseudomonas aeruginosa [3]
  MIC: 1.5 µg/mL (≈ 3.44 µM)
Escherichia coli [4]
  MIC: 0.19 µg/mL (≈ 0.436 µM)
Escherichia coli [5]
  MIC: 0.125 µg/mL (≈ 0.287 µM)
Pseudomonas aeruginosa [6]
  MIC: 4 µg/mL (≈ 9.19 µM)
Pseudomonas aeruginosa [7]
  MIC: 1.5 µg/mL (≈ 3.44 µM)
Pseudomonas aeruginosa [8]
  MIC: 24 µg/mL (≈ 55.1 µM)

## CO/N=C(\C(=O)N[C@@H]1C(=O)N2C(C(=O)O)=C(COC(C)=O)CS[C@H]12)c1csc(N)n1 [CEFOTAXIME]
Pseudomonas aeruginosa [1]
  MIC: 16 µg/mL (≈ 35.1 µM)
Escherichia coli [2]
  MIC: > 256 µg/mL
Pseudomonas aeruginosa [3]
  MIC: > 256 µg/mL
Escherichia coli [4]
  MIC: 0.19 µg/mL (≈ 0.417 µM)
Escherichia coli [5]
  MIC: > 256 µg/mL
Pseudomonas aeruginosa [6]
  MIC: > 256 µg/mL
Pseudomonas aeruginosa [7]
  MIC: > 256 µg/mL
Pseudomonas aeruginosa [8]
  MIC: > 256 µg/mL

## CC(C)(O/N=C(\C(=O)N[C@@H]1C(=O)N2C(C(=O)[O-])=C(C[n+]3ccccc3)CS[C@H]12)c1csc(N)n1)C(=O)O [CEFTAZIDIME]
Pseudomonas aeruginosa [1]
  MIC: 1 µg/mL (≈ 1.83 µM)
Escherichia coli [2]
  MIC: 6 µg/mL (≈ 11 µM)
Pseudomonas aeruginosa [3]
  MIC: 128 µg/mL (≈ 234 µM)
Escherichia coli [4]
  MIC: 0.38 µg/mL (≈ 0.695 µM)
Escherichia coli [5]
  MIC: 32 µg/mL (≈ 58.5 µM)
Pseudomonas aeruginosa [6]
  MIC: 32 µg/mL (≈ 58.5 µM)
Pseudomonas aeruginosa [7]
  MIC: > 256 µg/mL
Pseudomonas aeruginosa [8]
  MIC: > 256 µg/mL

## O=C(O)c1cn(C2CC2)c2cc(N3CCNCC3)c(F)cc2c1=O [CIPROFLOXACIN]
Escherichia coli [4]
  MIC: 0.064 µg/mL (≈ 0.193 µM)
Escherichia coli [9]
  MIC: 0.064 µg/mL (≈ 0.193 µM)
Pseudomonas aeruginosa [6]
  MIC: > 32 µg/mL
Pseudomonas aeruginosa [8]
  MIC: > 32 µg/mL
Escherichia coli [10]
  MIC: 0.064 µg/mL (≈ 0.193 µM)

## O=C(O)c1cccc(C(=O)O)n1 [DIPICOLINIC ACID]
Beta-lactamase VIM-1
  IC50: 41.6 µM
[11]
  IC50: 48 µM

## O=C(O)CN(CCN(CC(=O)O)CC(=O)O)CC(=O)O [EDETIC ACID]
Beta-lactamase VIM-1
  IC50: 9.3 µM
[11]
  IC50: 253 µM

## C[C@@H](O)[C@H]1C(=O)N2C(C(=O)O)=C(SCCNC=N)C[C@H]12 [IMIPENEM ANHYDROUS]
Pseudomonas aeruginosa [1]
  MIC: 1.5 µg/mL (≈ 5.01 µM)
Escherichia coli [2]
  MIC: 1 µg/mL (≈ 3.34 µM)
Pseudomonas aeruginosa [3]
  MIC: > 32 µg/mL
Escherichia coli [4]
  MIC: 0.25 µg/mL (≈ 0.835 µM)
Escherichia coli [5]
  MIC: 1 µg/mL (≈ 3.34 µM)
Pseudomonas aeruginosa [6]
  MIC: 24 µg/mL (≈ 80.2 µM)
Pseudomonas aeruginosa [7]
  MIC: > 32 µg/mL
Pseudomonas aeruginosa [8]
  MIC: > 32 µg/mL

## C[C@@H](O)[C@H]1C(=O)N2C(C(=O)O)=C(S[C@@H]3CN[C@H](C(=O)N(C)C)C3)[C@H](C)[C@H]12 [MEROPENEM]
Pseudomonas aeruginosa [1]
  MIC: 0.38 µg/mL (≈ 0.991 µM)
Escherichia coli [2]
  MIC: 0.19 µg/mL (≈ 0.495 µM)
Pseudomonas aeruginosa [3]
  MIC: > 32 µg/mL
Escherichia coli [4]
  MIC: 0.064 µg/mL (≈ 0.167 µM)
Escherichia coli [5]
  MIC: 0.25 µg/mL (≈ 0.652 µM)
Pseudomonas aeruginosa [6]
  MIC: 12 µg/mL (≈ 31.3 µM)
Pseudomonas aeruginosa [7]
  MIC: > 32 µg/mL
Pseudomonas aeruginosa [8]
  MIC: > 32 µg/mL

## c1cnc2c(c1)ccc1cccnc12 [PHENANTHROLINE]
Beta-lactamase VIM-1
  IC50: 73 µM
[11]
  IC50: 69.3 µM

## NC[C@H]1O[C@H](O[C@H]2[C@H](O)[C@@H](O[C@H]3O[C@H](CO)[C@@H](O)[C@H](N)[C@H]3O)[C@H](N)C[C@@H]2N)[C@H](N)C[C@@H]1O [TOBRAMYCIN]
Escherichia coli [4]
  MIC: 0.25 µg/mL (≈ 0.535 µM)
Escherichia coli [9]
  MIC: 2 µg/mL (≈ 4.28 µM)
Pseudomonas aeruginosa [6]
  MIC: 48 µg/mL (≈ 103 µM)
Pseudomonas aeruginosa [8]
  MIC: 16 µg/mL (≈ 34.2 µM)
Escherichia coli [10]
  MIC: 2 µg/mL (≈ 4.28 µM)

## Beta-lactamase VIM-1 (Pseudomonas aeruginosa) (from UniProt Q9XAY4)
[12]
  Km: 1740 µM
  kcat: 307 s⁻¹
[13]
  Km: 148 µM
  kcat: 239 s⁻¹
[14]
  Km: 72 µM
  kcat: 20 s⁻¹
[15]
  Km: 1380 µM
  kcat: 374 s⁻¹
[16]
  Km: 135 µM
  kcat: 449 s⁻¹
[17]
  Km: 285 µM
  kcat: 204 s⁻¹
[18]
  Km: 1300 µM
  kcat: 418 s⁻¹
[19]
  Km: 1130 µM
  kcat: 42 s⁻¹
[20]
  kcat/Km: 180000 M⁻¹ s⁻¹
[21]
  kcat/Km: 280000 M⁻¹ s⁻¹
[22]
  kcat/Km: 270000 M⁻¹ s⁻¹
[23]
  kcat/Km: 3.3e+06 M⁻¹ s⁻¹
[24]
  kcat/Km: 3.7 M⁻¹ s⁻¹

## GENTAMICIN
Escherichia coli [4]
  MIC: 0.19 µg/mL
Escherichia coli [9]
  MIC: 1 µg/mL
Pseudomonas aeruginosa [6]
  MIC: > 256 µg/mL
Pseudomonas aeruginosa [8]
  MIC: 48 µg/mL
Escherichia coli [10]
  MIC: 1 µg/mL
